Source: ChEMBL document CHEMBL1137333, “Synthesis, radiosynthesis, and biological evaluation of carbon-11 labeled 2beta-carbomethoxy-3beta-(3'-((Z)-2-haloethenyl)phenyl)nortropanes: candidate radioligands for in vivo imaging of the serotonin transporter with positron emission tomography” (J Med Chem, 2006)

How the values were obtained:
Cynomolgus monkey [1] = test: Uptake in anesthetized cynomolgus monkey frontal after 4.5 mins; format: ADME, organism-based, Frontal cortex; settings: in vivo, 0.075 h
Summary of the method: (§1)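 Baseline microPET scan (P4 scanner) of anesthetized cynomolgus monkeys after injection of the carbon-11 labelled nortropane tracer. Two baseline studies were run per tracer. Radioactivity was followed over time in regional brain time-activity curves.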

Cynomolgus monkey [2] = test: Uptake in anesthetized cynomolgus monkey occipital after 2.5 mins; format: ADME, organism-based, Macaca mulatta, Occipital cortex; settings: rhesus monkey, in vivo; summary of the method: as §1
Cynomolgus monkey [3] = test: Uptake in anesthetized cynomolgus monkey caudate after 75.0 mins; format: ADME, organism-based, Caudate nucleus; settings: in vivo, 1.25 h
Summary of the method: (§2)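 Baseline microPET (Concorde P4) regional brain time-activity curves in anesthetized cynomolgus monkey following injection of the [11C]-labelled tracer, with radioactivity followed over the scan.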

Cynomolgus monkey [4] = test: Uptake in anesthetized cynomolgus monkey cerebellum after 0.5 mins; format: ADME, organism-based; settings: in vivo; summary of the method: as §2
Cynomolgus monkey [5] = test: Uptake in anesthetized cynomolgus monkey putamen after 115.0 mins; format: ADME, organism-based; settings: in vivo
Summary of the method: (§3)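 Baseline microPET (Concorde P4) scan in anesthetized cynomolgus monkeys after injection of the carbon-11 labeled tracer, with no chase drug. Regional brain time-activity curves were followed over the scan. Tracer radiochemical purity and specific activity were determined by analytical HPLC at the time of injection.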

Cynomolgus monkey [6] = test: Uptake in anesthetized cynomolgus monkey pons after 15.5 mins; format: ADME, organism-based; settings: in vivo; summary of the method: as §3
Cynomolgus monkey [7] = test: Uptake in anesthetized cynomolgus monkey thalamus after 9.5 mins; format: ADME, organism-based; settings: in vivo; summary of the method: as §3
Cynomolgus monkey [8] = test: Uptake in anesthetized cynomolgus monkey frontal after 3.5 mins; format: ADME, organism-based, Frontal cortex; settings: in vivo; summary of the method: as §1
Cynomolgus monkey [9] = test: Uptake in anesthetized cynomolgus monkey medulla after 9.5 mins; format: ADME, organism-based, Medulla of organ; settings: in vivo; summary of the method: as §1
Cynomolgus monkey [10] = test: Uptake in anesthetized cynomolgus monkey occipital after 55.0 mins; format: ADME, organism-based, Occipital cortex; settings: in vivo; summary of the method: as §1
Cynomolgus monkey [11] = test: Uptake in anesthetized cynomolgus monkey pons after 27.5 mins; format: ADME, organism-based; settings: in vivo; summary of the method: as §3
Cynomolgus monkey [12] = test: Ratio of uptake in caudate to cerebellum of anesthetized cynomolgus monkey after 85 mins; format: ADME, organism-based; settings: in vivo
Summary of the method: (§4)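 Baseline microPET (Concorde P4) in anesthetized cynomolgus monkey after injection of the [11C]-labelled tracer. Regional time-activity curves were taken, and each region's uptake was divided by cerebellum uptake (low-SERT reference) at 65, 85 and 105 min postinjection.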

Cynomolgus monkey [13] = test: Uptake in anesthetized cynomolgus monkey pons after 95.0 mins; format: ADME, organism-based; settings: in vivo; summary of the method: as §3
Cynomolgus monkey [14] = test: Uptake in anesthetized cynomolgus monkey cerebellum after 95.0 mins; format: ADME, organism-based; settings: in vivo; summary of the method: as §2
Cynomolgus monkey [15] = test: Uptake in anesthetized cynomolgus monkey cerebellum after 18.5 mins; format: ADME, organism-based, Macaca mulatta; settings: rhesus monkey, in vivo; summary of the method: as §2
Cynomolgus monkey [16] = test: Uptake in anesthetized cynomolgus monkey caudate after 35.0 mins; format: ADME, organism-based, Caudate nucleus; settings: in vivo; summary of the method: as §2
Cynomolgus monkey [17] = test: Uptake in anesthetized cynomolgus monkey thalamus after 3.5 mins; format: ADME, organism-based; settings: in vivo; summary of the method: as §3
Cynomolgus monkey [18] = test: Uptake in anesthetized cynomolgus monkey pons after 18.5 mins; format: ADME, organism-based; settings: in vivo; summary of the method: as §3
Cynomolgus monkey [19] = test: Ratio of uptake in putamen to cerebellum of anesthetized cynomolgus monkey after 105 mins; format: ADME, organism-based; settings: in vivo, 1.75 h; summary of the method: as §4
Cynomolgus monkey [20] = test: Ratio of uptake in medulla to cerebellum of anesthetized cynomolgus monkey after 85 mins; format: ADME, organism-based; settings: in vivo; summary of the method: as §4
Cynomolgus monkey [21] = test: Uptake in anesthetized cynomolgus monkey caudate after 45.0 mins; format: ADME, organism-based, Caudate nucleus; settings: in vivo, 0.75 h; summary of the method: as §2
Cynomolgus monkey [22] = test: Uptake in anesthetized cynomolgus monkey thalamus after 55.0 mins; format: ADME, organism-based; settings: in vivo; summary of the method: as §3
Cynomolgus monkey [23] = test: Uptake in anesthetized cynomolgus monkey putamen after 75.0 mins; format: ADME, organism-based; settings: in vivo, 1.25 h; summary of the method: as §3
Cynomolgus monkey [24] = test: Uptake in anesthetized cynomolgus monkey caudate after 9.5 mins; format: ADME, organism-based, Caudate nucleus; settings: in vivo; summary of the method: as §2
Cynomolgus monkey [25] = test: Uptake in anesthetized cynomolgus monkey midbrain after 95.0 mins; format: ADME, organism-based; settings: in vivo; summary of the method: as §1
Cynomolgus monkey [26] = test: Ratio of uptake in caudate to cerebellum of anesthetized cynomolgus monkey after 105 mins; format: ADME, organism-based; settings: in vivo, 1.75 h; summary of the method: as §4
Cynomolgus monkey [27] = test: Uptake in anesthetized cynomolgus monkey occipital after 12.5 mins; format: ADME, organism-based, Macaca mulatta, Occipital cortex; settings: rhesus monkey, in vivo; summary of the method: as §1
Cynomolgus monkey [28] = test: Uptake in anesthetized cynomolgus monkey frontal after 65.0 mins; format: ADME, organism-based, Frontal cortex; settings: in vivo; summary of the method: as §1
Cynomolgus monkey [29] = test: Uptake in anesthetized cynomolgus monkey medulla after 4.5 mins; format: ADME, organism-based, Medulla of organ; settings: in vivo, 0.075 h; summary of the method: as §1
Cynomolgus monkey [30] = test: Uptake in anesthetized cynomolgus monkey frontal after 105.0 mins; format: ADME, organism-based, Frontal cortex; settings: in vivo, 1.75 h; summary of the method: as §1
Cynomolgus monkey [31] = test: Uptake in anesthetized cynomolgus monkey thalamus after 18.5 mins; format: ADME, organism-based; settings: in vivo; summary of the method: as §3
Cynomolgus monkey [32] = test: Uptake in anesthetized cynomolgus monkey thalamus after 115.0 mins; format: ADME, organism-based; settings: in vivo; summary of the method: as §3
Cynomolgus monkey [33] = test: Ratio of uptake in putamen to cerebellum of anesthetized cynomolgus monkey after 85 mins; format: ADME, organism-based; settings: in vivo; summary of the method: as §4
Cynomolgus monkey [34] = test: Ratio of uptake in midbrain to cerebellum of anesthetized cynomolgus monkey after 105 mins; format: ADME, organism-based; settings: in vivo, 1.75 h; summary of the method: as §4
Cynomolgus monkey [35] = test: Uptake in anesthetized cynomolgus monkey pons after 85.0 mins; format: ADME, organism-based; settings: in vivo; summary of the method: as §3

Structure (SMILES): [11CH3]OC(=O)[C@@H]1C2CCC(C[C@@H]1c1cccc(/C=C/Br)c1)N2 (stereo not given in full)
- Drug uptake (Cynomolgus monkey [1]): 1.57
- Drug uptake (Cynomolgus monkey [2]): 0.65
- Drug uptake (Cynomolgus monkey [3]): 6.61
- Drug uptake (Cynomolgus monkey [4]): 0.01
- Drug uptake (Cynomolgus monkey [5]): 7.1
- Drug uptake (Cynomolgus monkey [6]): 5.76
- Drug uptake (Cynomolgus monkey [7]): 4.3
- Drug uptake (Cynomolgus monkey [8]): 1.07
- Drug uptake (Cynomolgus monkey [9]): 5.99
- Drug uptake (Cynomolgus monkey [10]): 5.3
- Drug uptake (Cynomolgus monkey [11]): 6.51
- Ratio (Cynomolgus monkey [12]): 1.5
- Drug uptake (Cynomolgus monkey [13]): 8.08
- Drug uptake (Cynomolgus monkey [14]): 4.09
- Drug uptake (Cynomolgus monkey [15]): 6.13
- Drug uptake (Cynomolgus monkey [16]): 6.21
- Drug uptake (Cynomolgus monkey [17]): 1.54
- Drug uptake (Cynomolgus monkey [18]): 6.46
- Ratio (Cynomolgus monkey [19]): 1.8
- Ratio (Cynomolgus monkey [20]): 1.6
- Drug uptake (Cynomolgus monkey [21]): 6.63
- Drug uptake (Cynomolgus monkey [22]): 6.4
- Drug uptake (Cynomolgus monkey [23]): 7.45
- Drug uptake (Cynomolgus monkey [24]): 4.35
- Drug uptake (Cynomolgus monkey [25]): 7.89
- Ratio (Cynomolgus monkey [26]): 1.7
- Drug uptake (Cynomolgus monkey [27]): 4.08
- Drug uptake (Cynomolgus monkey [28]): 3.8
- Drug uptake (Cynomolgus monkey [29]): 3.57
- Drug uptake (Cynomolgus monkey [30]): 3.7
- Drug uptake (Cynomolgus monkey [31]): 5.21
- Drug uptake (Cynomolgus monkey [32]): 6.26
- Ratio (Cynomolgus monkey [33]): 1.6
- Ratio (Cynomolgus monkey [34]): 1.9
- Drug uptake (Cynomolgus monkey [35]): 7.24
